For one data set, the system named is Kir1.1. As to the kind of experiment: Tl+ flux selectivity assay, Kir1.1. In kind it is cell-based. Particulars: Thallium flux, Kir7.1 over Kir1.1. A digest of the protocol: (§1)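 Tetracycline-inducible stable T-REx-HEK-293 lines, induced overnight with 1 µg/ml tetracycline in DMEM/10% dialyzed FBS. Cells loaded 1 hr with 1.2 µM Thallos-AM in HBSS/20 mM HEPES pH 7.3 with 0.01% Pluronic F-127. Baseline fluorescence (ex 470, em 540 nm) read at 1 Hz before adding stimulus buffer with 1.8 mM Tl₂SO₄. Traces normalized to first point and vehicle-subtracted; slope taken 5–20 s post-Tl⁺; IC50 by nonlinear regression of CRCs.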

In a further data set the target is T1, Kir4.1 (Homo sapiens, UniProt P78508).
T1 sequence (P78508 1-379): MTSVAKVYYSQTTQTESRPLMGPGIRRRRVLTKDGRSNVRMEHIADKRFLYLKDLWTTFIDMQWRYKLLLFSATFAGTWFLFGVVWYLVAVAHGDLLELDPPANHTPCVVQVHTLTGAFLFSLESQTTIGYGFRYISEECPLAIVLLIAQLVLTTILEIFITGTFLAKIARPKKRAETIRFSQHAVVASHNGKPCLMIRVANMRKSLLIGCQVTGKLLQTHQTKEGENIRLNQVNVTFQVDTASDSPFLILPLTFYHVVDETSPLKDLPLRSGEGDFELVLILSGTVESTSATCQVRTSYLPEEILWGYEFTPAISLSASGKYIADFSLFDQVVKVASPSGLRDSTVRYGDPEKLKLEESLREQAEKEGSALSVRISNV
As to the kind of experiment: Tl+ flux selectivity assay, Kir4.1. It is filed as cell-based. Particulars: Thallium flux, Kir7.1 over Kir4.1. A digest of the protocol:
as §1

The target in another data set is T2, Kir7.1-M125R (Homo sapiens, UniProt O60928, M125R).
T2 sequence (O60928 1-360 M125R): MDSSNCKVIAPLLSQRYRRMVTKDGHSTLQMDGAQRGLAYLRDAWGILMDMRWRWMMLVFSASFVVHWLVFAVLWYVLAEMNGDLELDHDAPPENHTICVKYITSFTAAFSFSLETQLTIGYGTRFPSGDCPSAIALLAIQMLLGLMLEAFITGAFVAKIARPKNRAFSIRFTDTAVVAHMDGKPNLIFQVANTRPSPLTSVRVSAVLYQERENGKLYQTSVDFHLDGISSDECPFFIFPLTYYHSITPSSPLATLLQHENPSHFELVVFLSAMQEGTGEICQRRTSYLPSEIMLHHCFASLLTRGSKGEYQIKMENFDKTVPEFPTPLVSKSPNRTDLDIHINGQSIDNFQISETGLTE
The data set can be described thus: Tl+ flux assay in T-REx-HEK293 cells expressing Kir7.1-M125R. It is filed as cell-based. Put shortly:
as §1

Data set [1] is described as follows: Protein binding in plasma. Particulars: rat.
The target in data set [2] is T3, Kir7.1 (Homo sapiens, UniProt O60928, M125R).
T3 sequence (O60928 1-360 M125R): T2 sequence (O60928 1-360 M125R)
As to the kind of experiment: Whole-cell patch clamp electrophysiology, Kir7.1. In kind it is cell-based. Particulars: Kir7.1 IC50 (Patch clamp), -120 mV. Put shortly:
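Human Kir7.1 (WT or mutant) was transiently co-transfected with EGFP into HEK-293T cells, which were replated next day on poly-L-lysine coverslips. Whole-cell clamp used bath 5 mM KCl, pH 7.4, and pipette 135 mM KCl, pH 7.3. Cells were held at −75 mV, stepped 500 ms to −120 mV, then ramped to 120 mV, every 5 s. Increasing test-compound doses were superfused, then BaCl₂ block; current read at −120 mV; variable-slope Hill fit, mean of n = 5.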
(In general: In patch-clamp work, channel activity is measured electrically.)

Data set [3] in a line: Protein binding in plasma. Particulars: mouse.
The next data set concerns the target T4, Kir2.2 (Homo sapiens, UniProt Q14500).
T4 sequence (Q14500 1-433): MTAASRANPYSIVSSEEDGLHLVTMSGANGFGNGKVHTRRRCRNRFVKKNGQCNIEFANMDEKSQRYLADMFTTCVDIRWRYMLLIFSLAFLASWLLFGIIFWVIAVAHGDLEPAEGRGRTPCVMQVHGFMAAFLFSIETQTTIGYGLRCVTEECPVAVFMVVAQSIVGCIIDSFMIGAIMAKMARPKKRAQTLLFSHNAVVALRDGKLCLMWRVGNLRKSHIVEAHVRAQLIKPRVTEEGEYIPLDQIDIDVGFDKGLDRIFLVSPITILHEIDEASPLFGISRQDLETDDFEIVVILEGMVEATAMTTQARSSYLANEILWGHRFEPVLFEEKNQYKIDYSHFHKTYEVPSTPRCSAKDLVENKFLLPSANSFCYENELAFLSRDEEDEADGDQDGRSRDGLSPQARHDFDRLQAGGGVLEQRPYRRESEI
The data set can be described thus: Tl+ flux selectivity assay, Kir2.2. Particulars: Thallium flux, Kir7.1 over Kir2.2. It is filed as cell-based.

The next data set concerns the target Kir6.2/SUR1 (Homo sapiens, UniProt Q14654). As to the kind of experiment: Tl+ flux selectivity assay, Kir6.2/SUR1. It is filed as cell-based. Particulars: Thallium flux, Kir7.1 over Kir6.2/SUR1. A digest of the protocol:
as §1

Another data set concerns the target T5, Kir2.3 (Homo sapiens, UniProt P48050).
T5 sequence (P48050 1-445): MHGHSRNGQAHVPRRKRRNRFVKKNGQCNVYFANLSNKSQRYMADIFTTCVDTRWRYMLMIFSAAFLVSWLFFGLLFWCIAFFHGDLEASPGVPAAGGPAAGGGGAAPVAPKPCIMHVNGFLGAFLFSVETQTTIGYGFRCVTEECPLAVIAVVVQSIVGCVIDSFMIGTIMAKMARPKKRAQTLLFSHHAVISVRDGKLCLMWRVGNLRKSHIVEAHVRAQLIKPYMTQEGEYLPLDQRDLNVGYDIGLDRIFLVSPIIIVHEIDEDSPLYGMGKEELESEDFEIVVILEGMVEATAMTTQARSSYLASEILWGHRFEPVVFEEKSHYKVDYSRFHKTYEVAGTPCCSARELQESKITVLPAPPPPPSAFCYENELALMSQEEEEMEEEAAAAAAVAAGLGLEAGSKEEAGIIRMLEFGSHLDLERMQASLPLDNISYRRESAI
As to the kind of experiment: Tl+ flux selectivity assay, Kir2.3. It is filed as cell-based. Particulars: Thallium flux, Kir7.1 over Kir2.3.

Data set [4] deals with T6, Kir2.1 (Homo sapiens, UniProt P63252).
T6 sequence (P63252 1-427): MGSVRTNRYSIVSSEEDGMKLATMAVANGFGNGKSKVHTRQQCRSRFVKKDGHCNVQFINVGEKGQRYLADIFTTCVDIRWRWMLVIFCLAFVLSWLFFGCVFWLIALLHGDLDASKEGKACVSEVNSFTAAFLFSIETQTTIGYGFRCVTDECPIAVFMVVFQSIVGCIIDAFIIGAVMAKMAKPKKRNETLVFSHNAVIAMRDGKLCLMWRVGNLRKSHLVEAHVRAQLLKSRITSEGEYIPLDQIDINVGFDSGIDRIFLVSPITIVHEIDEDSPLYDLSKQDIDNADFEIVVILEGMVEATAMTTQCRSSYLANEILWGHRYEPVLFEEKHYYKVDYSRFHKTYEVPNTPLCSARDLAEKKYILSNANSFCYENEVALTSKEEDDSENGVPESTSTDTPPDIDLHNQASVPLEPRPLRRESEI
As to the kind of experiment: Tl+ flux selectivity assay, Kir2.1. In kind it is cell-based. Particulars: Thallium flux, Kir7.1 over Kir2.1. Put shortly:
as §1

Data set [5] is described as follows: Protein binding in plasma. Particulars: human.
For data set [6], the system named is Kir7.1. Particulars: read-out: Kir7.1 IC50 EP, cited from earlier work.
For data set [7], the system named is ROMK. Particulars: read-out: ROMK IC50 Tl+; ref [16]; cited from earlier work.
The subject of data set [8] is ROMK. Particulars: read-out: ROMK IC50 EP, cited from earlier work.
Data set [9] has as its target T6, Kir2.1. Particulars: read-out: Kir2.1 IC50; at pH 8.0; ref [24]; cited from earlier work.

Where “and” joins values, the source holds several entries; their conditions need not be identical. Identical values can stand only once. Like-named read-outs stand apart in the source and are kept apart here.

What is called IC50 is the concentration that inhibits the measured activity by half. The term fraction unbound denotes the share of the substance not bound to proteins or other matrix.

Sequence of Kir6.2/SUR1 (Q14654 whole entry): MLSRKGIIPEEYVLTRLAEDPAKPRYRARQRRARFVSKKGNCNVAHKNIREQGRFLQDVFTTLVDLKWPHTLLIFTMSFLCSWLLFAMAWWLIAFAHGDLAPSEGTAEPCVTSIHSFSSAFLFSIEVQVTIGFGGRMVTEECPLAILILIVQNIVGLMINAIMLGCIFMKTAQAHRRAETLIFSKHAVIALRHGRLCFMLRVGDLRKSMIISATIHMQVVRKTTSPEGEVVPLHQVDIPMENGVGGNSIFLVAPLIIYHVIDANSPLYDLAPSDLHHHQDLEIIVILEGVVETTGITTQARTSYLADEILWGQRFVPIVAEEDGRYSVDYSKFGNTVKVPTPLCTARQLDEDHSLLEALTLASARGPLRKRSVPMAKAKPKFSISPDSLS
Sequence of Kir6.2/SUR1 (Q09428 whole entry partner): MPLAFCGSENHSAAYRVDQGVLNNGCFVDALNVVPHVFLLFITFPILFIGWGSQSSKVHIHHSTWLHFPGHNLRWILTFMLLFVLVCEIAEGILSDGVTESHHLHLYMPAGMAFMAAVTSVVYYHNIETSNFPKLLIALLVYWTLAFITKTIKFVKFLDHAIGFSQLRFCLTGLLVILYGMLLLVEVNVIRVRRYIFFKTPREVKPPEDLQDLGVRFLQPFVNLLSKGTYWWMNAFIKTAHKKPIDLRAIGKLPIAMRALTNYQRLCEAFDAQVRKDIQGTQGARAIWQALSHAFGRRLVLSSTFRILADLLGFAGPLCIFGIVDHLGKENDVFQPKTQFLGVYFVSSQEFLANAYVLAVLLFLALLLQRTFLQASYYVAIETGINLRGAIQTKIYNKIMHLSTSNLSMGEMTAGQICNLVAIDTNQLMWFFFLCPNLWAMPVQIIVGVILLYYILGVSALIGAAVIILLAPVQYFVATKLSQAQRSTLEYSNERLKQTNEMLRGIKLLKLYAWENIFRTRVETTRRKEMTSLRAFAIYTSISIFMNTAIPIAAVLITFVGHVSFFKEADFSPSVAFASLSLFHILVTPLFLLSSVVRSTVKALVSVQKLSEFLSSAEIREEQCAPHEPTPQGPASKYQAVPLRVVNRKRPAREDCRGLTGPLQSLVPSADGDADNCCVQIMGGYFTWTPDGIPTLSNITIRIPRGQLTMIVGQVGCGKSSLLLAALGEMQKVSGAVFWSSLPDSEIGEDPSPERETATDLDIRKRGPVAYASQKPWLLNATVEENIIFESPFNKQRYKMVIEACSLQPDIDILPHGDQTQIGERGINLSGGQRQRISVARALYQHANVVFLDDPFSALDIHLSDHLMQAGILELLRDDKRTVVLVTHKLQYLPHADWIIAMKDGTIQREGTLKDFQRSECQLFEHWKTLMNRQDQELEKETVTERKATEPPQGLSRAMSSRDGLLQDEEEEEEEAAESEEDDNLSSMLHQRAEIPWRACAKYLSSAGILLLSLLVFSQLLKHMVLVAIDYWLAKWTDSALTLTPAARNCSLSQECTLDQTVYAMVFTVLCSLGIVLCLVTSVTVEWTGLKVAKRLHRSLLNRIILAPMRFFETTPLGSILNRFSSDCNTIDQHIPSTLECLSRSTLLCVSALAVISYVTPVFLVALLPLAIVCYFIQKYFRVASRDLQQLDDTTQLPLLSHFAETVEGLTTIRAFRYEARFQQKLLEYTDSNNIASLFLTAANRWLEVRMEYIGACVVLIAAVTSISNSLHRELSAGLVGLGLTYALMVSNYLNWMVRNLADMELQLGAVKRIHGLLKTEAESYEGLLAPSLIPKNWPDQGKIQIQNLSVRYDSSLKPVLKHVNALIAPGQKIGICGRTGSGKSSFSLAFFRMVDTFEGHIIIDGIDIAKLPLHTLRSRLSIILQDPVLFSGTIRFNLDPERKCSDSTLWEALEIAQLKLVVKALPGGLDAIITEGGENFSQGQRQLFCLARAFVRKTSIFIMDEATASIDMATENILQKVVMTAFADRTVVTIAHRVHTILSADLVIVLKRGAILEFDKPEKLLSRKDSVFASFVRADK

As for `CC(C)(C)OC(=O)NC1CCN(Cc2cc(Cl)c3cccnc3c2O)CC1` [Compound 11, tert-Butyl (1-((5-chloro-8-hydroxyquinolin-7-yl)methyl)piperidin-4-yl)carbamate], in the data set with Kir1.1, the “Kir Channel Selectivity (Fold) 1.1” value is on record as above 18 Fold. Also, the “Kir Channel Selectivity (Fold) 4.1” value on Kir4.1 is on record as above 18 Fold. Besides, the 50% inhibitory concentration (IC50) amounted to 1700 nM against Kir7.1-M125R and 470 nM against Kir7.1 [2]. In addition, the fraction unbound was determined as 0.036 in data set [1], 0.056 in data set [3] and 0.011 in [5]. Further, at Kir2.2, the “Kir Channel Selectivity (Fold) 2.2” value is above 18 Fold. Besides, the “Kir Channel Selectivity (Fold) 6.2” value at Kir6.2/SUR1 turned out to be 1 Fold. Moreover, the “Kir Channel Selectivity (Fold) 2.3” value on Kir2.3 is above 18 Fold. Besides, the “Kir Channel Selectivity (Fold) 2.1” value on Kir2.1 [4] is reported as above 18 Fold.

With `O=[N+]([O-])c1ccc(CN2CCOCCOCCN(Cc3ccc([N+](=O)[O-])cc3)CCOCC2)cc1` [VU590], the IC50 in the data set with Kir7.1 [6] (ref [16]) is ~8000 nM and 8000 nM; in the data set on ROMK [7], 300 nM; in the data set on ROMK [8] (ref [16]) it was 240 nM.

`COc1ccc(CNCc2cccc3ccccc23)cc1` [ML133]: the IC50 on Kir2.1 [9] was 300 nM; in the data set with Kir7.1 [6] (ref [24]), 33000 nM; with ROMK [8] (ref [24]), above 300000 nM.

Source of the values: publication PMC5131535 (ACS chemical neuroscience, 2016).
